Assay results reported in ChEMBL document CHEMBL1151332, “A new prenylated flavonol from the roots of Sophora flavescens” (J Nat Prod, 1998).
≈ marks a conversion by molar mass, not a printed value. Calls of active or inactive are those of the source. The calls are words filed in the database; no cut-off is given here.

test system: Human alphaherpesvirus 2; test: Antiviral activity against HSV2 in african green monkey Vero cells assessed as virus-induced cytopathic effect after 3 days by MTT assay; type: functional, organism-based; conditions: not given
In short: (§1)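 Vero cells seeded at 3 × 10³/well and grown 3-4 days to a confluent monolayer, washed, then infected with virus diluted in DME plus 2% FBS at a dose equal to 50% cell culture inhibitory dose (CCID50) for 60 min at 37 °C. Inoculum removed; medium with graded sample concentrations (below 300 µg/mL) added in duplicate; 3 days at 37 °C, 5% CO2. MTT read-out; EC50 = concentration inhibiting virus-induced CPE by 50%.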

Row | SMILES | Activity
1 | C=C(C)[C@H](CC=C(C)C)Cc1c(O)cc(OC)c(C(=O)/C=C/c2ccc(O)cc2O)c1O [KURAIDIN] | inactive
2 | COc1cc(O)c(CC=C(C)C)c2oc(-c3ccc(O)cc3)c(O)c(=O)c12 [SOPHOFLAVESCENOL] | inactive
3 | OC[C@H]1O[C@@H](Oc2ccc3c(c2)OC[C@H]2c4cc5c(cc4O[C@@H]32)OCO5)[C@H](O)[C@@H](O)[C@@H]1O [TRIFOLIRHIZIN] | inactive

same assay, conditions: Human alphaherpesvirus 2, Vero, 72 h

Row | SMILES | EC50
4 | C=C(C)[C@H](CCC(C)(C)O)Cc1c(O)cc(OC)c2c1O[C@H](c1ccc(O)cc1O)[C@@H](O)C2=O [KUSHENOL H] | 162 µg/mL (≈ 343 µM)
5 | C=C(C)[C@H](CCC(C)(C)O)Cc1c(O)cc(OC)c2c1O[C@H](c1ccc(O)cc1O)[C@H](O)C2=O [KUSHENOL K] | 147 µg/mL (≈ 311 µM)
6 | C=C(C)[C@H](CCC(C)(C)O)Cc1c(O)cc(OC)c2c1O[C@H](c1ccc(O)cc1O)CC2=O [KURARINOL] | 44 µg/mL (≈ 96.4 µM)

test system: Human alphaherpesvirus 1; test: Antiviral activity against HSV1 in african green monkey Vero cells assessed as virus-induced cytopathic effect after 3 days by MTT assay; type: functional, organism-based; conditions: Human alphaherpesvirus 1, Vero, 72 h; in short: as §1

Row | SMILES | EC50
7 | C=C(C)[C@H](CC=C(C)C)Cc1c(O)cc(OC)c(C(=O)/C=C/c2ccc(O)cc2O)c1O [KURAIDIN] | > 300 µg/mL
8 | COc1cc(O)c(CC=C(C)C)c2oc(-c3ccc(O)cc3)c(O)c(=O)c12 [SOPHOFLAVESCENOL] | > 300 µg/mL
9 | C=C(C)[C@H](CCC(C)(C)O)Cc1c(O)cc(OC)c2c1O[C@H](c1ccc(O)cc1O)[C@@H](O)C2=O [KUSHENOL H] | > 300 µg/mL
10 | C=C(C)[C@H](CCC(C)(C)O)Cc1c(O)cc(OC)c2c1O[C@H](c1ccc(O)cc1O)[C@H](O)C2=O [KUSHENOL K] | > 300 µg/mL
11 | C=C(C)[C@H](CCC(C)(C)O)Cc1c(O)cc(OC)c2c1O[C@H](c1ccc(O)cc1O)CC2=O [KURARINOL] | 60 µg/mL (≈ 131 µM)
12 | OC[C@H]1O[C@@H](Oc2ccc3c(c2)OC[C@H]2c4cc5c(cc4O[C@@H]32)OCO5)[C@H](O)[C@@H](O)[C@@H]1O [TRIFOLIRHIZIN] | > 300 µg/mL
